EP2 antag – EP2 receptor (human) inhibition. hit rate 0.52% among 260,000. C6 glioma cells expressing human EP2, cAMP TR-FRET; cells stimulated with saturating PGE2. P43116. inhibition, % at 25 µM;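 active = percent inhibition above 40 after rounding to a whole number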;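 also: rat C6 glioma host cells with rolipram phosphodiesterase inhibitor present; the protocol text gives 20 µM as final concentration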
Target sequence (P43116 whole entry, looked up): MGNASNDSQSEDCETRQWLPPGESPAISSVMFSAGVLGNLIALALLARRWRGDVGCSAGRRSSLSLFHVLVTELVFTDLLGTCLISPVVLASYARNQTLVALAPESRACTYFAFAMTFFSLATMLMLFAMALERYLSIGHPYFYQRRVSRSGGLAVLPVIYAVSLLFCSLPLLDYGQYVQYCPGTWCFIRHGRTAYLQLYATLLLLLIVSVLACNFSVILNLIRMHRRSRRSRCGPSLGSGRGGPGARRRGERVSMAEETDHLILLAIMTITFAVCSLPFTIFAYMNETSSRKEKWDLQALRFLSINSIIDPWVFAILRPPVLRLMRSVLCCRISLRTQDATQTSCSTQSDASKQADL
EP2 mod – EP2 receptor (human) modulation | induction, % at 25 µM | EP2-expressing cells, cAMP HTRF FRET, PGE2 co-stimulation | AID 940 | hit rate 0.83% among 260,000;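 active = compounds whose cAMP rise, as percent of the full-agonist control response, exceeds 60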;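 also: rat C6 glioma line stably carrying human EP2 under a CMV promoter; the protocol text gives 20 µM as final concentration; 100% = response of wells given 1 µM PGE2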
bCat nuc transl – alters nuclear translocation of beta-catenin in HeLa cells | immunofluorescence imaging | nuclear translocation activity, % at 5 µM | hit rate 0.3% among 190,000 | AID 1665;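 active = nuclear translocation activity above 50% at 5 µM, with a well cell count of 50 or more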;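 also: per-cell ratio of nuclear to cytoplasmic median beta-catenin stain intensity; plate controls were DMSO negative control for no effect and GSK-3 inhibitor IX positive control for full effect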
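assay system = human HeLa cells, endogenous beta-catenin | times = compound treatment 24 h, 37°C, 5% CO2 | detection = Anti-beta-catenin immunofluorescence on PFA-fixed, Triton-permeabilized cells, DAPI nuclei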
TbHK1 inh – blocks Trypanosoma brucei hexokinase 1 activity. hit rate 0.11% among 220,000. recombinant TbHK1, G6PDH-coupled NADH A340. AID 1430. inhibition, % at 10 µM;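 active = inhibition of 50% or more in the single-dose primary screen; inactive = inhibition below 50%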
Efa HMGR inh – blocks class II HMG-CoA reductase of Enterococcus faecalis. purified E. faecalis HMGR, NADPH absorbance 340 nm kinetic. inhibition, % at 10 µM. hit rate 0.41% among 190,000;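 active = inhibition above a set limit, the median over all tested compounds plus 3 SD, cut at about 9.5% in these data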;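 also: enzyme runs in reverse so mevalonate oxidation gives rising NADPH absorbance; 0% = complete reaction with DMSO and 100% = background rate lacking mevalonate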
MT stabilizer – stabilizes microtubules in HeLa cells; HeLa tubulin immunostaining HCS, 24 h; share of cells brighter than vehicle mean+2SD; % tubulin-high responders, % at 10 µM; hit rate 0.83% among 200,000;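 active = plate Z-score above 3 for both tubulin-high and condensed-nucleus cell shares, with cell loss under 80%, at 10 µM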;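 also: anti alpha tubulin signal scored within the nucleus-defined area of each cell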
Active calls of the source: *; . = not tested or not shown. In the library only some 2.4% were active in any assay of this set; here they are far more common.

SMILES	EP2 antag	EP2 mod	bCat nuc transl	TbHK1 inh	Efa HMGR inh	MT stabilizer
C=CCOc1ccc(Cl)cc1CNC1CCCC1	4.8	62.2*	0.5	-2.2	-2.2	2.7
CC(C)(C)NC(=O)c1ccc(Cl)c(S(=O)(=O)N2CCOCC2)c1	14.6	-1.5	.	.	.	.
Cc1nn(-c2ccccc2)c(C)c1/C=N/NC(=O)c1cc(-c2ccccc2)n[nH]1	15.6	7.8	80.3*	-7.0	-2.6	14.0*
CCOc1ccc(C2CC(=O)NC3=C2C(=O)CCC3)cc1 (stereo not given)	14.2	16.7	-2.5	6.4	0.3	2.6
c1cncc(CSc2nnc(-c3ccncc3)o2)c1	9.9	23.3	.	.	.	.
O=C(CCl)Nc1cccc(S(=O)(=O)N2CCCCCC2)c1	7.0	-0.5	31.2	-2.3	-1.6	12.9*
CN(C)C(=O)CSc1nc(-c2ccccc2)c(-c2ccccc2)o1	7.8	62.9*	0.6	-1.5	-1.9	2.7
CC1(C)O[C@H]2[C@@H](O1)[C@@H](On1nnc3ccc(Cl)cc31)O[C@@H]2[C@@H]1COC(C)(C)O1	52.0*	26.0	.	.	.	.
Cc1cnc(C(=O)Nc2ccc(C(C)C)cc2)cn1	4.7	-2.7	19.2	-4.3	2.0	18.0*
Cc1cc(C)n(C(=O)CCCCCCCCC(=O)n2nc(C)cc2C)n1	0.8	60.8*	-1.4	-2.7	-4.8	2.4
CC1(C)C2CC[C@]3(C)C(CC=C4[C@@H]5C[C@@](C)(CO)[C@@H](O)C[C@]5(C(=O)O)CC[C@]43C)[C@@]2(C)CC[C@@H]1O (stereo not given in full)	16.8	.	.	.	.	.
CSC(=[SH+])[N-]N=C(c1ccccn1)c1ccccn1.[Cu][Br]	107.9*	-64.1	.	.	.	.
COC(=O)/C(=C\c1ccc(-c2cc(Cl)ccc2Cl)o1)C(C)=O	50.5*	-97.5	.	.	.	.
O=C(Nc1ccc2c(c1)OCO2)c1ccc(NC2CC2)c([N+](=O)[O-])c1	4.5	-41.1	7.5	-1.4	1.7	27.8*
COc1cc(OC)cc(C(=O)N2CCC(C(=O)NCCC3=CCCCC3)CC2)c1	7.6	-70.2	.	.	.	.
Cc1cc(C)c2cc(C)c3nn(CC(=O)Nc4c(C)nn(C)c4C)c(=O)n3c2c1	1.5	-15.0	.	.	.	.
CC[C@H](Cn1nc(-c2ccc(F)c(F)c2)ccc1=O)NC(=O)Cc1c[nH]c2ccccc12	.	-47.5	.	.	.	.
O=C(c1ccc(F)cc1)N1CCCC(c2ccccc2)C1 (stereo not given)	4.3	-14.9	0.6	0.4	13.1*	2.2
COc1ccc(S(=O)(=O)Nc2ccccc2-c2nnn(CC(=O)Nc3ccccc3OC)n2)cc1	4.9	-1.4	-0.3	8.6	-2.7	14.2*
Cc1ccc(C)c2[nH]c(=O)c(C(c3nnnn3C3CCCC3)N3CCCc4ccccc43)cc12 (stereo not given)	4.5	7.0	.	.	.	.
CCOc1cc(C)c(Cl)cc1S(=O)(=O)n1cnc2ccccc21	5.1	7.6	.	-6.1	-3.2	4.1
O=C(CSc1nnnn1-c1ccccc1)Nc1ccc(N2CCOCC2)c(Cl)c1	19.0	-12.5	-0.2	-2.1	15.2*	1.9
O=C(NC1CCCCC1)C(c1cccnc1)N(C(=O)CCl)c1cccc(Cl)c1 (stereo not given)	3.7	2.6	25.1	-0.1	-5.0	13.6*
c1ccc(CNc2ncnc3c2cnn3Cc2ccccc2)cc1	31.8	-53.7	-0.5	1.5	-8.9	43.7*
Cc1cc(=O)[nH]c(N/N=C/c2ccc(N(C)C)cc2)n1	15.5	-18.2	1.9	-36.8	13.6*	1.6
Cc1sc(NC(=O)CN2CCN(C(=O)/C=C/c3ccccc3)CC2)c(C(N)=O)c1C	22.9	-16.1	.	.	.	.
Cc1cc(NC(=O)c2cnn3c(C(F)(F)F)cc(-c4ccccc4)nc23)no1	51.0*	-54.9	0.2	-14.0	-1.7	2.2
Cc1ccc(C2=NOC(=O)/C2=C\c2ccc(C)o2)cc1	8.6	-29.8	-0.9	3.4	.	.
CC1=CC2=NC(=O)CC(C)(C(=O)NCC3(N(C)C)CCN(C)CC3)N2C=C1 (stereo not given)	8.0	-60.0	.	.	.	.
